From ChEMBL document CHEMBL1129988, “4-substituted cubylcarbinylamines: a new class of mechanism-based monoamine oxidase B inactivators” (J Med Chem, 1997) come the findings set out here.

Test [1] concerns the target T1, Amine oxidase [flavin-containing] B (Bos taurus, UniProt P56560).
T1 sequence (P56560 whole entry): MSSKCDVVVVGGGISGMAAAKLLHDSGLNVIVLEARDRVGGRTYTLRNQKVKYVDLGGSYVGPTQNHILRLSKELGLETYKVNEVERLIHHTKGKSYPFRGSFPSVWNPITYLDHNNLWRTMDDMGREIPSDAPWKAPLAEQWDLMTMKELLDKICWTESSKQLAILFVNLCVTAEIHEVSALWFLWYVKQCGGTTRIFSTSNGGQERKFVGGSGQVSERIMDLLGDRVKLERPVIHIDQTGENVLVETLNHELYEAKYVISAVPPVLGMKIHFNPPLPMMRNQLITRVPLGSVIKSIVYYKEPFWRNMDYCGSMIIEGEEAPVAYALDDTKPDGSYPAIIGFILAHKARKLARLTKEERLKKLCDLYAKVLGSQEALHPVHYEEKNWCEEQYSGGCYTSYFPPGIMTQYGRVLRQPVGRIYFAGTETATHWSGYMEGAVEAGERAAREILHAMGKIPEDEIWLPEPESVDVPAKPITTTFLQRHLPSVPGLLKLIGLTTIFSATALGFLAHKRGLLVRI
Kind of test: Inactivation constant was determined against mitochondrial Monoamine oxidase B. The method, boiled down:
(§1)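 MAO B (20 μL of 2.6 mg/mL) was added to the amine hydrochloride at various concentrations, in 100 mM Tris pH 9.0 with 4% v/v DMSO. The mixture was incubated at 25 °C. At intervals an aliquot was diluted 1:50 into 1.0 mM benzylamine in the same buffer, and activity was read as the change in absorbance at 250 nm. Activity is expressed relative to a no-inactivator DMSO control. K_I and k_inact were derived by the Kitz–Wilson method.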

The target of test [2] is T1, Amine oxidase [flavin-containing] B. Nature of the test: Inhibition constant was evaluated against mitochondrial Monoamine oxidase B. The method, boiled down:
as §1

Test [3] shares this target. Kind of test: K inact/KI against Monoamine oxidase B. A digest of the protocol:
as §1

In general, kinact refers to the rate constant of inactivation at saturating inhibitor. For orientation: Ki means a dissociation constant, usually derived from enzyme kinetics or from competition with a known ligand. Low readings indicate higher affinity, high ones lower affinity. By kinact/KI is commonly meant the maximal inactivation rate divided by the concentration that gives half of it. As for `NCC12C3C4C5C3C1C5C42` (centres undefined), in test [1], the inactivation rate constant (kinact) is 0.00055 s⁻¹. Besides, the inhibitory constant (Ki) in test [2] amounted to 170 µM. Also, the second-order inactivation constant (kinact/KI) in test [3] is 3.17 M⁻¹ s⁻¹.

Take `NCC12C3C4C1C1C2C3C41C1CC1` (centres undefined): the kinact in test [1] was 0.00467 s⁻¹. The compound further returned a Ki in test [2] of 260 µM. In addition, the second-order inactivation constant (kinact/KI) in test [3] is 18.3 M⁻¹ s⁻¹.

On to `NCC12C3C4C1C1C2C3C41c1ccccc1` (centres undefined), for which the kinact in test [1] was 0.0125 s⁻¹. In test [2], this compound returned a Ki of 120 µM. Further, the kinact/KI in test [3] is 105 M⁻¹ s⁻¹.
